These results are taken from publication PMC9041536 (RSC Advances, 2021).

For series [1], the system named is human intrahepatic cholangiocarcinoma (KKU-M213). Nature of the series: SRB cytotoxicity assay, KKU-M213. The format is cell-based. Particulars: KKU-M213, 72 h, read-out: Cytotoxicity (IC50) KKU-M213. On the technique in general: The SRB assay estimates cell density from bound dye.
Series [2] concerns human squamous cell carcinoma (FaDu). Nature of the series: SRB cytotoxicity assay, FaDu. Particulars: 72 h, read-out: Cytotoxicity (IC50) FaDu. In kind it is cell-based.
Series [3] deals with human colorectal adenocarcinoma (HT-29). Nature of the series: SRB cytotoxicity assay, HT-29. Particulars: HT-29, 72 h, read-out: Cytotoxicity (IC50) HT-29. The format is cell-based.
Series [4] has as its system human mammary gland adenocarcinoma (MDA-MB-231). The series can be described thus: SRB cytotoxicity assay, MDA-MB-231. The format is cell-based. Particulars: MDA-MB-231, 72 h, read-out: Cytotoxicity (IC50) MDA-MB-231.
In series [5] the test system is human lung carcinoma (A-549). The series can be described thus: SRB cytotoxicity assay, A-549. In kind it is cell-based. Particulars: A549, 72 h, read-out: Cytotoxicity (IC50) A-549.
Series [6] has as its system human neuroblastoma (SH-SY5Y). Nature of the series: SRB cytotoxicity assay, SH-SY5Y. The format is cell-based. Particulars: for IC50: Homo sapiens, SH-SY5Y, 72 h, read-out: Cytotoxicity (IC50) SH-SY5Y.
Series [7] is described as follows: SRB cytotoxicity assay, normal cell line CL. The format is cell-based. Particulars: human, CL cells (normal liver hepatic cell line).
The test system of series [8] is S. aureus (ATCC 25923). The series can be described thus: Agar well diffusion method, S. aureus. The format is cell-based. Particulars: Staphylococcus aureus, ATCC25923, read-out: zone of inhibition S. aureus. A digest of the protocol: (§1)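 Bacteria swabbed onto Mueller–Hinton agar, then 6 mm wells cut with a sterile cork borer. Each well received 20 µL of test compound dissolved in DMSO at 5 mg mL−1. Plates held 30 min in a refrigerator for diffusion, then incubated at 37 °C for 16–20 h. Inhibition zone measured in mm. Negative control: 10% DMSO.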
(In general: Agar diffusion results depend on both activity and mobility in agar.)

The test system of series [9] is E. coli (ATCC 25922). The series can be described thus: Agar well diffusion method, E. coli. Particulars: Escherichia coli, ATCC25922, read-out: zone of inhibition E. coli. In kind it is cell-based. A digest of the protocol: as §1
Series [10] deals with P. aeruginosa (ATCC 27853). The series can be described thus: Agar well diffusion method, P. aeruginosa. The format is cell-based. Particulars: Pseudomonas aeruginosa, ATCC27853, read-out: zone of inhibition P. aeruginosa. A digest of the protocol:
as §1

The subject of series [11] is six cancer cell lines, KKU-M213, FaDu, HT-29, MDA-MB-231, A-549, and SH-SY5Y. Nature of the series: SRB cytotoxicity assay, all tested cancer cell lines. The format is cell-based, human. Particulars: for Cytotoxicity (in words): under tested concentrations (0.1–50 μM). The essentials: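 Sulforhodamine B assay, slightly modified, with ellipticine as positive control. Compounds were in 10% DMSO and tested over 0.1–50 μM. Cells exposed for 72 h at 37 °C, 5% CO2, humidified. Fixed with 10% TCA, stained with 0.4% SRB, unbound dye washed off with 1% acetic acid, bound dye solubilised in 10 mM Tris base (pH 10.5). A510 read. IC50 is the concentration giving 50% growth inhibition.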

For the molecule `CCCCCC(=O)Oc1c(C)c(O)c(C(=O)/C=C/c2ccccc2)c(OC)c1C` [Compound 2b, 2′-Hydroxy-4′-caproyloxy-6′-methoxy-3′,5′-dimethylchalcone], the IC50 (commonly the concentration that inhibits the measured activity by half) amounted to 21.3 µM in series [1]; 18.9 µM in series [2]; 26.6 µM in [3]; 18.1 µM in series [4]; 24.8 µM in series [5]; 5.2 µM in [6]. Also, the “Selectivity Index (SI) SH-SY5Y” value in series [6] (ratio of IC50 on normal cell (CL) divided by that on cancer cell) worked out at 4.53. The molecule also returned an IC50 at 72 h in [7] of 23.5 µM.

For the molecule `COc1c(C)c(OC(C)=O)c(C)c(O)c1C(=O)/C=C/c1ccccc1` [Compound 2f, 2′-Hydroxy-4′-acetyloxy-6′-methoxy-3′,5′-dimethylchalcone], the IC50 in series [1] was 43 µM; in series [2], 36.5 µM; in series [3], 38.6 µM; in [4], 40.3 µM; in [5] it was more than 50 µM; in [6], 28.6 µM. Further, the IC50 at 72 h in series [7] is 31 µM.

Take `COc1c(C)c(OC(=O)c2ccc(C)cc2)c(C)c(O)c1C(=O)/C=C/c1ccccc1` [Compound 2l, 2′-Hydroxy-4′-(p-toluoyloxy)-6′-methoxy-3′,5′-dimethylchalcone]: the IC50 in series [1] worked out at 28.9 µM; in series [2] it was 22.1 µM; in [3], 26.8 µM; in series [4], 25.1 µM; in series [5], 22.4 µM; in [6], 15.6 µM. Besides, the IC50 at 72 h in series [7] stood at 25.4 µM.

`COc1c(C)c(O)c(C)c(O)c1C(=O)/C=C/c1ccccc1` [DMC, 2′,4′-Dihydroxy-6′-methoxy-3′,5′-dimethylchalcone]: the IC50 in series [1] stood at 29.4 µM; in series [2], 37.6 µM; in series [3] it was 38.6 µM; in series [4], 37.6 µM; in series [5] it was 19.9 µM; in [6], 13.1 µM. In addition, it took 15.6 µM to reach half-maximal inhibition in series [7] (IC50 at 72 h). The zone of inhibition (usually the extent of the growth-free halo in a diffusion test) at 5 µg/mL in [8] is 9 mm; in [9] it was 8 mm; in [10], 8 mm.

As for `COc1c(C)c(OCc2ccccc2)c(C)c(O)c1C(=O)/C=C/c1ccccc1` [Compound 2h, 2′-Hydroxy-4′-benzyloxy-6′-methoxy-3′,5′-dimethylchalcone], the IC50 in series [1] is 23.2 µM; in [2] it was 14 µM; in series [3], 27.5 µM; in series [4], 26.9 µM; in series [5], 9.99 µM; in series [6] it was 16.4 µM. Further, inhibition in [7] was half-maximal at 22.6 µM (IC50 at 72 h).

`CCCC(=O)Oc1c(C)c(O)c(C(=O)/C=C/c2ccccc2)c(OC)c1C` [Compound 2a, 2′-Hydroxy-4′-butyryloxy-6′-methoxy-3′,5′-dimethylchalcone]: the IC50 in series [1] is 30.1 µM; in series [2], 31.2 µM; in series [3], 35.8 µM; in series [4], 38.2 µM; in series [5] it was more than 50 µM; in [6] it was 27.6 µM. Also, the midpoint of inhibition in series [7], the IC50 at 72 h, lay at 32.8 µM.

Regarding `CCCCCCCC(=O)Oc1c(C)c(O)c(C(=O)/C=C/c2ccccc2)c(OC)c1C` [Compound 2c, 2′-Hydroxy-4′-capryloyloxy-6′-methoxy-3′,5′-dimethylchalcone], the IC50 is 24.4 µM in series [1]; 20.6 µM in series [2]; 26.6 µM in [3]; 25.9 µM in series [4]; more than 50 µM in [5]; 18 µM in series [6]. The same molecule displayed an IC50 at 72 h in series [7] of 25.2 µM.

For the molecule `COc1c(C)c(OC)c(C(=O)/C=C/c2ccccc2)c(OC)c1C` [Compound 5g, 2′,4′,6′-Trimethoxy-3′,5′-dimethylchalcone], the IC50 worked out at 23.5 µM in series [1]; 19.3 µM in series [2]; 21.9 µM in series [3]; 29.8 µM in [4]; 22.7 µM in series [5]; 12.6 µM in series [6]. Further, the IC50 in series [11] (Homo sapiens, read-out: IC50 on all tested cancer cell lines) is 12.6 to 29.8 µM. Also, 18.7 µM corresponded to half-maximal inhibition in [7] (IC50 at 72 h). The “Cytotoxicity (in words)” value in [11] was “moderate cytotoxicity”.

For `Cc1c2ccncc2c(C)c2c1[nH]c1ccccc12` [Ellipticine, reference compound], the IC50 worked out at 2.4 µM in [1]; 2.03 µM in [2]; 2.15 µM in series [3]; 2.8 µM in [4]; 1.14 µM in [5]; 2.64 µM in [6]. Besides, the concentration for half-maximal inhibition (IC50) at 72 h in [7] was 2.07 µM.

In the case of `COc1c(C)c(OS(=O)(=O)c2ccc3ccccc3c2)c(C)c(O)c1C(=O)/C=C/c1ccccc1` [Compound 2n, 2′-Hydroxy-4′-(2-naphthalenesulfonyl)oxy-6′-methoxy-3′,5′-dimethylchalcone], the IC50 in [1] was 27.8 µM; in series [2] it was 21.1 µM; in [3], 24.7 µM; in series [4], 39.8 µM; in series [5], more than 50 µM; in series [6] it was 16.4 µM. Inhibition in [7] was half-maximal at 30.4 µM (IC50 at 72 h).

With `COc1c(C)c(OC(C)=O)c(C)c(OC(C)=O)c1C(=O)/C=C/c1ccccc1` [Compound 5f, 2′,4′-Diacetyloxy-6′-methoxy-3′,5′-dimethylchalcone], the IC50 in series [1] is 28 µM; in [2], 33.6 µM; in [3], 36.5 µM; in [4] it was 29.8 µM; in [5], 15.4 µM; in series [6], 18.8 µM. Also, the IC50 at 72 h in series [7] stood at 27.4 µM. Besides, in series [11], the “Cytotoxicity (in words)” value is “poor cytotoxicity”.

Turning to `COc1c(C)c(OC(=O)c2ccccc2)c(C)c(O)c1C(=O)/C=C/c1ccccc1` [Compound 2k, 2′-Hydroxy-4′-benzoyloxy-6′-methoxy-3′,5′-dimethylchalcone], the IC50 was more than 50 µM in [1]; 37.9 µM in series [2]; 32.5 µM in [3]; more than 50 µM in series [4]; 41.3 µM in series [5]; 20.2 µM in series [6]. The molecule further registered an IC50 at 72 h in series [7] of more than 50 µM.

For `CCCCCCCCCC(=O)Oc1c(C)c(O)c(C(=O)/C=C/c2ccccc2)c(OC)c1C` [Compound 2d, 2′-Hydroxy-4′-caprinoyloxy-6′-methoxy-3′,5′-dimethylchalcone], the IC50 in series [1] was more than 50 µM; in [2], 34.7 µM; in series [3], more than 50 µM; in series [4], 36.7 µM; in series [5] it was more than 50 µM; in [6], 24.8 µM. In series [7], half-maximal inhibition (IC50 at 72 h) was put at 41.9 µM.

For the molecule `C=CCOc1c(C)c(O)c(C(=O)/C=C/c2ccccc2)c(OC)c1C` [Compound 2i, 2′-Hydroxy-4′-allyloxy-6′-methoxy-3′,5′-dimethylchalcone], the IC50 came out at 31.3 µM in [1]; 29 µM in series [2]; 34.6 µM in series [3]; 39.1 µM in series [4]; 36.7 µM in series [5]; 28.2 µM in [6]. For the same molecule, in [7], inhibition was half-maximal at 31.7 µM (IC50 at 72 h).
